Measured values taken from ChEMBL document CHEMBL4304743, “Discovery of ( E)- N1-(3-Fluorophenyl)- N3-(3-(2-(pyridin-2-yl)vinyl)-1 H-indazol-6-yl)malonamide (CHMFL-KIT-033) as a Novel c-KIT T670I Mutant Selective Kinase Inhibitor for Gastrointestinal Stromal Tumors (GISTs)” (J Med Chem, 2019).
Calls of active or inactive are those of the source. The rule behind the calls is not given here.

Experiments:
[1] = test system: Mast/stem cell growth factor receptor Kit (Homo sapiens), P10721 [V559G]; experiment: Inhibition of TEL fused c-KIT V559G mutant (unknown origin) transfected in mouse BAF3 cells assessed as growth inhibition after 72 hrs by CCK8 assay; type: cell-based
Chain of Mast/stem cell growth factor receptor Kit (Homo sapiens), P10721 [V559G] (P10721 whole entry V559G, the tested form may be a part): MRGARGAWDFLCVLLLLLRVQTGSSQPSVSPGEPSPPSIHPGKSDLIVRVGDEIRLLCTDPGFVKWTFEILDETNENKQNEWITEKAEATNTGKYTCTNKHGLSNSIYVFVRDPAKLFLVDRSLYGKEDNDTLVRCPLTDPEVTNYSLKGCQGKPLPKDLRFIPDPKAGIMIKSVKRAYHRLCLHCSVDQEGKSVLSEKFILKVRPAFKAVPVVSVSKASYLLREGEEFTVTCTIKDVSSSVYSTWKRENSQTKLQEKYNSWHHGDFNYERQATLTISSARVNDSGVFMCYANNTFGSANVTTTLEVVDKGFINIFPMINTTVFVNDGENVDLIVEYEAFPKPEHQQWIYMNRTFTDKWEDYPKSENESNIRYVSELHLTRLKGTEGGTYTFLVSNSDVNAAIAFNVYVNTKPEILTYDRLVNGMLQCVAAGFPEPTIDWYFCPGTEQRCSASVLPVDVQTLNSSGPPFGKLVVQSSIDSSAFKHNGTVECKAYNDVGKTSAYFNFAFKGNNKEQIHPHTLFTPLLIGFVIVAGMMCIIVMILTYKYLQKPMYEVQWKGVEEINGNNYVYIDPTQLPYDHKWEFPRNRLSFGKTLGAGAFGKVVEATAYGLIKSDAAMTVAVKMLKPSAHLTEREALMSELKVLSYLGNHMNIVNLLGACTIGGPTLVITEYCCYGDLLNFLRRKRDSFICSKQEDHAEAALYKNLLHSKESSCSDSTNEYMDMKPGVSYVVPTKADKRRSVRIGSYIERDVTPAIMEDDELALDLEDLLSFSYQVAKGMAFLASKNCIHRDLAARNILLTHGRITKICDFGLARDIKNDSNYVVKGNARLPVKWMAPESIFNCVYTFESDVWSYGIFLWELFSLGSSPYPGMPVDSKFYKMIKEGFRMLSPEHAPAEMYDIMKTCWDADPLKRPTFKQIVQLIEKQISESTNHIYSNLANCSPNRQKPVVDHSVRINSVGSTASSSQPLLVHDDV
Procedure, shortened: (§1)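 Tel-c-KIT-transformed BaF3 lines (IL-3 independent) kept in RPMI 1640 with 10% FBS, 2% L-glutamine and pen/strep. Cells at 1.5 to 5 × 10^4 cells/mL mixed with graded compound and incubated 72 h at 37 °C, 5% CO2. Viability by CCK-8 absorbance at 450 nm, normalized to DMSO. GI50 from dose–response fit.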

[2] = test system: Mast/stem cell growth factor receptor Kit (Homo sapiens), P10721 [V559D,T670I]; experiment: Inhibition of TEL fused c-KIT T670I/V559D double mutant (unknown origin) transfected in mouse BAF3 cells assessed as growth inhibition after 72 hrs by CCK8 assay; type: cell-based; procedure, shortened: as §1
Chain of Mast/stem cell growth factor receptor Kit (Homo sapiens), P10721 [V559D,T670I] (P10721 whole entry V559D/T670I, the tested form may be a part): as the sequence (P10721 whole entry V559G, the tested form may be a part) above, with G559D, T670I counted along it

[3] = biological target: Mast/stem cell growth factor receptor Kit (Homo sapiens, UniProt P10721); experiment: Inhibition of wild type TEL fused c-KIT (unknown origin) transfected in mouse BAF3 cells assessed as growth inhibition after 72 hrs by CCK8 assay; type: cell-based; conditions: baf3, 72 h
Chain of Mast/stem cell growth factor receptor Kit (P10721 whole entry, the tested form may be a part): as the sequence (P10721 whole entry V559G, the tested form may be a part) above, with G559V counted along it
Procedure, shortened: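 IL-3 independent BaF3 cells stably expressing tel-c-KIT wt or tel-c-KIT T670I, grown in RPMI 1640 with 10% FBS, 2% L-glutamine, 37 °C, 5% CO2. Suspension cells at 1.5 to 5 × 10^4 cells/mL mixed with serial compound dilutions and incubated 72 h. Viability read by CCK-8 absorbance at 450 nm, normalized to DMSO; GI50 from curve fit. Selectivity is wt GI50 over T670I GI50.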

[4] = test system: Mast/stem cell growth factor receptor Kit (Homo sapiens), P10721 [L576P]; experiment: Inhibition of TEL fused c-KIT L576P mutant (unknown origin) transfected in mouse BAF3 cells assessed as growth inhibition after 72 hrs by CCK8 assay; type: cell-based; procedure, shortened: as §1
Chain of Mast/stem cell growth factor receptor Kit (Homo sapiens), P10721 [L576P] (P10721 whole entry L576P, the tested form may be a part): as the sequence (P10721 whole entry V559G, the tested form may be a part) above, with G559V, L576P counted along it

[5] = test system: Mast/stem cell growth factor receptor Kit (Homo sapiens), P10721 [A829P]; experiment: Inhibition of TEL fused c-KIT A829P mutant (unknown origin) transfected in mouse BAF3 cells assessed as growth inhibition after 72 hrs by CCK8 assay; type: cell-based; procedure, shortened: as §1
Chain of Mast/stem cell growth factor receptor Kit (Homo sapiens), P10721 [A829P] (P10721 whole entry A829P, the tested form may be a part): as the sequence (P10721 whole entry V559G, the tested form may be a part) above, with G559V, A829P counted along it

[6] = test system: Mast/stem cell growth factor receptor Kit (Homo sapiens), P10721 [D820E]; experiment: Inhibition of TEL fused c-KIT D820E mutant (unknown origin) transfected in mouse BAF3 cells assessed as growth inhibition after 72 hrs by CCK8 assay; type: cell-based; procedure, shortened: as §1
Chain of Mast/stem cell growth factor receptor Kit (Homo sapiens), P10721 [D820E] (P10721 whole entry D820E, the tested form may be a part): as the sequence (P10721 whole entry V559G, the tested form may be a part) above, with G559V, D820E counted along it

[7] = test system: Mast/stem cell growth factor receptor Kit (Homo sapiens), P10721 [V559D]; experiment: Inhibition of TEL fused c-KIT V559D mutant (unknown origin) transfected in mouse BAF3 cells assessed as growth inhibition after 72 hrs by CCK8 assay; type: cell-based; procedure, shortened: as §1
Chain of Mast/stem cell growth factor receptor Kit (Homo sapiens), P10721 [V559D] (P10721 whole entry V559D, the tested form may be a part): as the sequence (P10721 whole entry V559G, the tested form may be a part) above, with G559D counted along it

[8] = test system: Mast/stem cell growth factor receptor Kit (Homo sapiens), P10721 [N822K]; experiment: Inhibition of TEL fused c-KIT N822K mutant (unknown origin) transfected in mouse BAF3 cells assessed as growth inhibition after 72 hrs by CCK8 assay; type: cell-based; procedure, shortened: as §1
Chain of Mast/stem cell growth factor receptor Kit (Homo sapiens), P10721 [N822K] (P10721 whole entry N822K, the tested form may be a part): as the sequence (P10721 whole entry V559G, the tested form may be a part) above, with G559V, N822K counted along it

[9] = test system: Mast/stem cell growth factor receptor Kit (Homo sapiens), P10721 [T670I]; experiment: Inhibition of TEL fused c-KIT T670I mutant (unknown origin) transfected in mouse BAF3 cells assessed as growth inhibition after 72 hrs by CCK8 assay; type: cell-based; procedure, shortened: as §1
Chain of Mast/stem cell growth factor receptor Kit (Homo sapiens), P10721 [T670I] (P10721 whole entry T670I, the tested form may be a part): as the sequence (P10721 whole entry V559G, the tested form may be a part) above, with G559V, T670I counted along it

[10] = test system: Mast/stem cell growth factor receptor Kit (Homo sapiens), P10721 [V654A]; experiment: Inhibition of TEL fused c-KIT V654A mutant (unknown origin) transfected in mouse BAF3 cells assessed as growth inhibition after 72 hrs by CCK8 assay; type: cell-based; procedure, shortened: as §1
Chain of Mast/stem cell growth factor receptor Kit (Homo sapiens), P10721 [V654A] (P10721 whole entry V654A, the tested form may be a part): as the sequence (P10721 whole entry V559G, the tested form may be a part) above, with G559V, V654A counted along it

[11] = test system: Mast/stem cell growth factor receptor Kit (Homo sapiens), P10721 [D816V]; experiment: Inhibition of TEL fused c-KIT D816V mutant (unknown origin) transfected in mouse BAF3 cells assessed as growth inhibition after 72 hrs by CCK8 assay; type: cell-based; procedure, shortened: as §1
Chain of Mast/stem cell growth factor receptor Kit (Homo sapiens), P10721 [D816V] (P10721 whole entry D816V, the tested form may be a part): as the sequence (P10721 whole entry V559G, the tested form may be a part) above, with G559V, D816V counted along it

[12] = test system: Mast/stem cell growth factor receptor Kit (Homo sapiens), P10721 [D816H]; experiment: Inhibition of TEL fused c-KIT D816H mutant (unknown origin) transfected in mouse BAF3 cells assessed as growth inhibition after 72 hrs by CCK8 assay; type: cell-based; procedure, shortened: as §1
Chain of Mast/stem cell growth factor receptor Kit (Homo sapiens), P10721 [D816H] (P10721 whole entry D816H, the tested form may be a part): as the sequence (P10721 whole entry V559G, the tested form may be a part) above, with G559V, D816H counted along it

[13] = test system: Mast/stem cell growth factor receptor Kit (Homo sapiens), P10721 [V559A]; experiment: Inhibition of TEL fused c-KIT V559A mutant (unknown origin) transfected in mouse BAF3 cells assessed as growth inhibition after 72 hrs by CCK8 assay; type: cell-based; procedure, shortened: as §1
Chain of Mast/stem cell growth factor receptor Kit (Homo sapiens), P10721 [V559A] (P10721 whole entry V559A, the tested form may be a part): as the sequence (P10721 whole entry V559G, the tested form may be a part) above, with G559A counted along it

[14] = test system: Mast/stem cell growth factor receptor Kit (Homo sapiens), P10721 [V559D,V654A]; experiment: Inhibition of TEL fused c-KIT V654A/V559D double mutant (unknown origin) transfected in mouse BAF3 cells assessed as growth inhibition after 72 hrs by CCK8 assay; type: cell-based; procedure, shortened: as §1
Chain of Mast/stem cell growth factor receptor Kit (Homo sapiens), P10721 [V559D,V654A] (P10721 whole entry V559D/V654A, the tested form may be a part): as the sequence (P10721 whole entry V559G, the tested form may be a part) above, with G559D, V654A counted along it

GIST882 = experiment: Antiproliferative activity against human GIST882 cells harboring c-KIT K642E mutant incubated for 72 hrs by CCK8 assay; type: functional; conditions: GIST882, 72 h
Procedure, shortened: (§2)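 Adherent GIST cells seeded at 1.5-5 × 10^4 cells/mL and left overnight at 37 °C, 5% CO2. Medium then replaced with medium holding serial compound dilutions; 72 h incubation. Viability by CCK-8, absorbance at 450 nm, normalized to DMSO control; GI50 from dose-response fit.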

GISTT1 [15] = experiment: Antiproliferative activity against human GISTT1 cells harboring c-KIT 560 to 578 deletion/T670I double mutant incubated for 72 hrs by CCK8 assay; type: functional; conditions: GISTT1, 72 h; procedure, shortened: as §2
[16] = Antiproliferative activity against human GIST48B cells incubated for 72 hrs by CCK8 assay; type: functional; procedure, shortened: as §2
[17] = Antitumor activity against human GIST5R cells xenografted in nude mouse assessed as tumor weight at 100 mg/kg, po administered […] via gavage for 28 days (reference value: 0.59g); type: functional
Procedure, shortened: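 Female nu/nu mice (5 weeks old) given subcutaneous right-flank GIST-5R cells in Matrigel. Dosing began at tumors of 200-400 mm3; randomized, 4 mice per group. Daily oral dosing (QD) at 25, 50 or 100 mg/kg in 0.5% methylcellulose/0.4% Tween80, or vehicle alone, for 28 days. Body weight and tumor volume, (W²×L)/2, measured daily; mean±SEM.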

GISTT1 [18] = experiment: Antiproliferative activity against human GISTT1 cells harboring c-KIT 560 to 578 deletion mutant incubated for 72 hrs by CCK8 assay; type: functional; conditions: GISTT1, 72 h; procedure, shortened: as §2
[19] = test system: Mast/stem cell growth factor receptor Kit (Homo sapiens), P10721 [UNDEFINED MUTATION]; conditions: 1 uM
Chain of Mast/stem cell growth factor receptor Kit (Homo sapiens), P10721 [UNDEFINED MUTATION] (P10721 whole entry, looked up, stated change not applied): as the sequence (P10721 whole entry V559G, the tested form may be a part) above, with G559V counted along it

[20] = test system: Mast/stem cell growth factor receptor Kit (Homo sapiens), P10721 [UNDEFINED MUTATION]; conditions: GISTT1, 1 uM
[21] = test system: Mast/stem cell growth factor receptor Kit (Homo sapiens), P10721 [UNDEFINED MUTATION]; conditions: GISTT1, 1 uM; remark: listed apart in the source
[22] = Antiproliferative activity against human GIST5R cells harboring c-KIT 560 to 578 deletion/T670I double mutant incubated for 72 hrs by CCK8 assay; type: functional; procedure, shortened: as §2

Compound: CNC(=O)c1ccccc1Sc1ccc2c(/C=C/c3ccccn3)n[nH]c2c1 [AXITINIB]
- GI50 [1]: 2 nM
- GI50 [2]: 129 nM
- GI50 [3]: 105 nM
- GI50 [4]: 7 nM
- GI50 [5]: 406 nM
- GI50 [6]: 156 nM
- GI50 [7]: 12 nM
- GI50 [8]: 1720 nM
- GI50 [9]: 108 nM
- GI50 [10]: 14 nM
- GI50 [11]: 2020 nM
- GI50 [12]: 1820 nM
- GI50 [13]: 5 nM
- GI50 [14]: 13 nM

Compound: Cc1ccc(NC(=O)c2ccc(CN3CCN(C)CC3)cc2)cc1Nc1nccc(-c2cccnc2)n1 [IMATINIB]
- GI50 [1]: 1 nM
- GI50 (GIST882): 58 nM
- GI50 [3]: 364 nM
- GI50 (GISTT1 [15]): > 10000 nM
- GI50 [4]: 115 nM
- GI50 [16]: > 10000 nM
- Activity [17]: 0.41 g
- GI50 [6]: 267 nM
- GI50 (GISTT1 [18]): 26 nM
- inhibition [19]: inactive
- inhibition [20]: inactive
- inhibition [21]: inactive
- GI50 [10]: 2300 nM
- GI50 [22]: > 10000 nM
- GI50 [13]: 5 nM
